Experiment [1] has as its target Human immunodeficiency virus type 1 reverse transcriptase (Human immunodeficiency virus 1, UniProt Q72547). Kind of experiment: Inhibition of HIV-1 reverse transcriptase using rCdG as template and dGTP as substrate.
Experiment [2] can be described thus: Concentration which reduced the viability of the uninfected MT-4 cells to 50% compared to untreated control cells. The conditions noted are these: MT4.
Experiment [3] deals with Human immunodeficiency virus type 1 reverse transcriptase (Human immunodeficiency virus 1) (UniProt Q72547). Nature of the experiment: Concentration which reduced the cytopathic effect of HIV-1 in MT-4 infected cells. Format: functional, cell-based. Summed up:
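MT4 cells at 2 × 10⁵ cells/mL in RPMI 1640 with 10% FCS, penicillin and streptomycin (2 × 10⁴ cells/well). Compounds added from DMSO stocks diluted in medium (final DMSO ≤1%), then HIV-1 IIIB at 10 TCID₅₀/well. After 6 days in CO₂, surviving cells read by XTT. ED₅₀ is the concentration reducing virus cytopathic effect, mean of at least two experiments.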

Turning to `Fc1ccc(CCNC(=S)Nc2nccs2)cc1`, the IC50 in experiment [1] amounted to 1000 nM. The compound also had a CD50 in experiment [2] of 78 µM. In addition, the ED50 in experiment [3] was determined as 3300 nM.

For `N#Cc1csc(NC(=S)NCCc2c(F)cccc2F)n1`, the half-maximal inhibitory concentration (IC50) in experiment [1] amounted to 6 nM. This compound came in with a CD50 in experiment [2] of 10 µM. This compound gave an ED50 in experiment [3] of 30 nM.
